# Measurements as given in ChEMBL document CHEMBL1275391, “Design, synthesis, and preclinical evaluation of new 5,6- (or 6,7-) disubstituted-2-(fluorophenyl)quinolin-4-one derivatives as potent antitumor agents” (J Med Chem, 2010).
# Calls of active or inactive are those of the source. No cut-off for these calls is given here.
# Columns and labels:
# [1] = Cytotoxicity against human Hep3B cells after 48 hrs by MTT assay; type: functional, cell-based, Hep 3B2
# Method in brief: (§1)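 Cells exposed to a range of compound concentrations for 48 h, washed once with PBS, then incubated with MTT for 2 h. Formazan dissolved in DMSO and absorbance read at 570 nm. IC50 taken as the concentration giving 50% inhibition of proliferation.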
# HL-60 = test: Cytotoxicity against human HL60 cells after 48 hrs by MTT assay; type: functional, cell-based; conditions: HL-60, 48 h; method in brief: as §1
# NCI-H460 = test: Cytotoxicity against human H460 cells after 48 hrs by MTT assay; type: functional, cell-based; conditions: NCI-H460, 48 h; method in brief: as §1
# HCT-116 = test: Cytotoxicity against human HCT116 cells after 48 hrs by MTT assay; type: functional, cell-based; conditions: HCT-116, 48 h; method in brief: as §1
# Hep 3B2 [2] = test: Antitumor activity against human Hep3B cells xenografted in iv dosed BALB/c nude mouse assessed as inhibition of tumor growth administered qd for 5 times per week for 4 weeks measured on day 28; type: functional, organism-based
# Method in brief: (§2)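 Male Balb/c nude mice, 4-6 weeks, 18-20 g; 2 × 10^6 Hep3B cells in 0.1 mL injected subcutaneously into right flank. Dosing began when tumors exceeded 100 mm3 (day 0), given po or iv once daily, 5 days/week for 4 weeks, stopped day 28. Tumor volume (length × width² × 0.5) and body weight recorded every 7 days; T/C = (Tn − T0)/(Cn − C0) × 100%.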
# Hep 3B2 [3] = test: Antitumor activity against human Hep3B cells xenografted in BALB/c nude mouse assessed as inhibition of tumor growth administered at 7.5 mg/kg, po qd for 5 times per week for 4 weeks; type: functional, organism-based; parameters: dose 7.5 mg/kg; method in brief: as §2
# Mus musculus = test: Toxicity in human Hep3B cells xenografted BALB/c nude mouse assessed as change in body weight at 7.5 to 30 mg/kg, po qd for 5 times per week for 4 weeks measured on day 28; type: organism-based, Hep 3B2; parameters: dose 7.5-30 mg/kg, route oral; conditions: in vivo, 672 h
# Method in brief: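 Male Balb/c nude mice, 4-6 weeks old and 18-20 g, were housed under SPF conditions. Each received 2 × 10^6 Hep3B cells in 0.1 mL s.c. into the right flank. Once tumors exceeded 100 mm3 (day 0), animals were grouped and dosed orally once daily, 5 days/week for 4 weeks. Body weight and tumor size were recorded every 7 days up to day 28.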
# Hep 3B2 [4] = test: Antitumor activity against human Hep3B cells xenografted in BALB/c nude mouse assessed as inhibition of complete tumor growth administered at 30 mg/kg, po qd for 5 times per week for 4 weeks; type: functional, organism-based; parameters: dose 30 mg/kg; method in brief: as §2
# Hep 3B2 [5] = test: Antitumor activity against human Hep3B cells xenografted in BALB/c nude mouse assessed as inhibition of tumor growth administered at 7.5 to 30 mg/kg, po qd for 5 times per week for 4 weeks; type: functional, organism-based; conditions: TDE = time-dependent effect; method in brief: as §2
# Hep 3B2 [6] = test: Antitumor activity against human Hep3B cells xenografted in BALB/c nude mouse assessed as inhibition of tumor growth administered at 7.5 mg/kg, po qd for 5 times per week for 4 weeks
# Hep 3B2 [7] = test: Antitumor activity against human Hep3B cells xenografted in po dosed BALB/c nude mouse assessed as inhibition of tumor growth administered qd for 5 times per week for 4 weeks measured on day 28; type: functional, organism-based; method in brief: as §2
# Hep 3B2 [8] = test: Antitumor activity against human Hep3B cells xenografted in BALB/c nude mouse assessed as inhibition of tumor growth administered at 7.5 to 30 mg/kg, iv qd for 5 times per week for 4 weeks; type: functional, organism-based; conditions: TDE = time-dependent effect; method in brief: as §2
SMILES,IC50 [1] [µM],IC50 (HL-60) [nM],IC50 (NCI-H460) [µM],IC50 (HCT-116) [nM],Activity (Hep 3B2 [2]),Activity (Hep 3B2 [3]),Activity (Mus musculus),Activity (Hep 3B2 [4]),Activity (Hep 3B2 [5]),Activity (Hep 3B2 [6]),Activity (Hep 3B2 [7]),Activity (Hep 3B2 [8])
COc1ccc2[nH]c(-c3ccccc3F)cc(=O)c2c1O,0.05,70,0.11,50,–,–,–,–,–,–,–,–
O=c1cc(-c2ccccc2F)[nH]c2cc3c(cc12)OCO3,0.13,80,0.14,150,–,–,–,–,–,–,–,–
COc1ccc2[nH]c(-c3ccc(F)cc3)cc(=O)c2c1O,11,1800,8.8,2400,–,–,–,–,–,–,–,–
O=c1cc(-c2ccc(F)cc2)[nH]c2ccc(O)c(O)c12,100,38600,100,> 100000,–,–,–,–,–,–,–,–
COc1cc2c(=O)cc(-c3ccc(F)cc3)[nH]c2cc1O,> 100,38200,> 100,> 100000,–,–,–,–,–,–,–,–
COc1cc2c(=O)cc(-c3cccc(F)c3)[nH]c2cc1O,5.3,900,4.8,1100,–,–,–,–,–,–,–,–
COc1ccc2[nH]c(-c3cccc(F)c3)cc(=O)c2c1OC,2.6,1300,3.5,1200,–,–,–,–,–,–,–,–
O=c1cc(-c2cccc(F)c2)[nH]c2ccc3c(c12)OCO3,2.4,700,3.2,2500,–,–,–,–,–,–,–,–
O=c1cc(-c2ccccc2F)[nH]c2ccc3c(c12)OCO3,1.9,1000,4.5,2100,–,–,–,–,–,–,–,–
COc1ccc2[nH]c(-c3ccc(F)cc3)cc(=O)c2c1OC,> 20,2000,> 20,> 20000,–,–,–,–,–,–,–,–
COc1cc2c(=O)cc(-c3ccccc3F)[nH]c2cc1O,5.3,1300,4.4,5800,–,–,–,–,–,–,–,–
O=c1cc(-c2ccccc2F)[nH]c2ccc(O)c(O)c12,3.9,500,4.1,600,–,–,–,–,–,–,–,–
O=c1cc(-c2ccc(F)cc2)[nH]c2ccc3c(c12)OCO3,> 10,> 10000,> 10,> 10000,–,–,–,–,–,–,–,–
COc1ccc2[nH]c(-c3ccccc3F)cc(=O)c2c1OC,> 20,3700,> 20,> 20000,–,–,–,–,–,–,–,–
COc1ccc2[nH]c(-c3cccc(F)c3)cc(=O)c2c1OP(=O)([O-])[O-].[Na+].[Na+],–,–,–,–,Dose-dependent effect,Active,Non-toxic,Active,tde,Active,Dose-dependent effect,tde
O=c1cc(-c2cccc(F)c2)[nH]c2ccc(O)c(O)c12,6.9,300,6.1,8200,–,–,–,–,–,–,–,–
